The results in this text go back to ChEMBL document CHEMBL1123647, “(+)-cis-8-Hydroxy-1-methyl-2-(di-n-propylamino)tetralin: a potent and highly stereoselective 5-hydroxytryptamine receptor agonist” (1987).

Bounds are passed on as bounds.

In general, ED50 refers to the midpoint of the dose-response relation. Low readings indicate an effect at a small dose, high ones a need for a large dose.

What all share (assay type): functional
Holding throughout (conditions): sc

Assay [1] relates to Rattus norvegicus. In words: Effective dose required for half maximal decrease of 5-HTP formation after subcutaneous administration of compound in limbic tissue of rat brain. An outline of the steps: (§1)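 Reserpinized rats (reserpine 5 mg/kg ip, in glucose solution with a little acetic acid). Compounds were dissolved in saline, pH near neutral, and given sc. Brain 5-HTP was measured by HPLC with electrochemical detection. ED50 is the dose giving a half-maximal decrease of 5-HTP formation in that brain part, from a dose-response curve of five to six dose levels, n = 3-4.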

In assay [2] the test system is Rattus norvegicus. In words: Effective dose required for half maximal decrease of 5-HTP formation after subcutaneous administration of compound in hemispheres (cortex) for rat brain. An outline of the steps: as §1
The test system of assay [3] is Rattus norvegicus. In words: Effective dose required for half maximal decrease of DOPA accumulation after subcutaneous administration in limbic tissue of rat brain. An outline of the steps: (§2)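 Reserpinized rats (reserpine 5 mg/kg ip) received compound in saline sc. Brain DOPA was measured by HPLC with electrochemical detection. ED50 is the dose giving a half-maximal decrease of DOPA formation, from a dose-response curve of three to five dose levels, n = 3. Maximal reduction was taken as 65% of control for limbic tissue and 80% for striatum.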

Assay [4] has as its system Rattus norvegicus. In words: Effective dose required for half maximal decrease of 5-HTP formation after subcutaneous administration of compound in striatum tissue of rat brain. Put shortly:
as §1

For assay [5], the system named is Rattus norvegicus. In words: Effective dose required for half maximal decrease of DOPA accumulation after subcutaneous administration in striatum tissue of rat brain. Put shortly:
as §2

As for `CCCN(CCC)[C@@H]1CCc2cccc(O)c2[C@H]1C`, the ED50 in assay [1], in assay [2], in assay [3], in assay [4] and in assay [5] was over 50 µmol/kg each time.
Consider `CCCN(CCC)[C@@H]1CCc2cccc(OC)c2[C@@H]1C`, for which the ED50 in assay [1] was 0.53 µmol/kg; in assay [2] it was 0.77 µmol/kg; in assay [3] it was 1.71 µmol/kg; in assay [4] it was 0.6 µmol/kg; in assay [5], 1.88 µmol/kg.
With `CCCN(CCC)[C@@H]1CCc2cccc(OC)c2[C@H]1C`, the ED50 in assay [1], in assay [2], in assay [3], in assay [4] and in assay [5] was over 50 µmol/kg in each case.
`CCCN(CCC)[C@@H]1CCc2cccc(O)c2C1`: the ED50 in assay [1] is 0.061 µmol/kg; in assay [2] it was 0.077 µmol/kg; in assay [3], over 45 µmol/kg; in assay [4], 0.065 µmol/kg; in assay [5] it was over 45 µmol/kg.
As to `CCCN(CCC)[C@@H]1CCc2cccc(O)c2[C@@H]1C.Cl`, the ED50 in assay [3] and in assay [5] was over 50 µmol/kg each time.
